Measurements: ChEMBL document CHEMBL3124871, “Synthesis and pharmacological characterization of 1-benzyl-4-aminoindole-based thyroid hormone receptor β agonists” (Bioorg Med Chem, 2014)
Each block holds one molecule with its values, some of them ahead of it.

Tests used:
Rattus norvegicus [1] = assay: Toxicity in cholesterol-fed Sprague-Dawley rat assessed as TSH level at 150 mg/kg/day, po qd for 1 week measured 3 to 6 hrs post last dose (reference value: 3.0 +/- 1.0 uIU/ml); format: organism-based; parameters: route oral; conditions: in vivo
[2] = molecular target: T1, Thyroid hormone receptor beta (Homo sapiens, UniProt P10828); assay: Displacement of [125I]-Triiodothyronine from human recombinant TRbeta1 ligand binding domain after 2 to 3 hrs by beta counting
T1 sequence (P10828 whole entry): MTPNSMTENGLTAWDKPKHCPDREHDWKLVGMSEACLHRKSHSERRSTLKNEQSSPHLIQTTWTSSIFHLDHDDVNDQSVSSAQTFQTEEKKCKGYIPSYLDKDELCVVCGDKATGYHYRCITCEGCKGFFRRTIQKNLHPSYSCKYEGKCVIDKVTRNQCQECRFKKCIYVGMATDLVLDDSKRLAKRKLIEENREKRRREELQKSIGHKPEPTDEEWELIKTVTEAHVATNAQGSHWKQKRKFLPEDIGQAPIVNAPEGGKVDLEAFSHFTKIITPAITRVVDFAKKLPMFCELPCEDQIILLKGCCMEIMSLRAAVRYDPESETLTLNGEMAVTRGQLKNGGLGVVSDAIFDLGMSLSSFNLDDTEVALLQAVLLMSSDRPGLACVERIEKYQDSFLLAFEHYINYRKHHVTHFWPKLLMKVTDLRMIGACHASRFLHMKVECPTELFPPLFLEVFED

Rattus norvegicus [3] = assay: Reduction in plasma total cholesterol in cholesterol-fed Sprague-Dawley rat at 30 mg/kg/day, po qd for 1 week measured 3 to 6 hrs post last dose (reference value: 190 +/- 49 mg/dl); format: functional
Rattus norvegicus [4] = assay: Toxicity in cholesterol-fed Sprague-Dawley rat assessed as heart rate at 150 mg/kg/day, po qd for 1 week measured 3 to 6 hrs post last dose (reference value: 383.0 +/- 26.7 bpm); format: organism-based; parameters: route oral; conditions: in vivo
Rattus norvegicus [5] = assay: Toxicity in cholesterol-fed Sprague-Dawley rat assessed as total T4 level at 150 mg/kg/day, po qd for 1 week measured 3 to 6 hrs post last dose (reference value: 3.8 +/- 0.9 ug/dl); format: organism-based; parameters: route oral; conditions: in vivo
HepG2 = assay: Selectivity ratio of EC50 for human recombinant transfected in human HepG2 cells to EC50 for human recombinant TRbeta1 transfected in human HepG2; format: cell-based
Rattus norvegicus [6] = assay: Toxicity in cholesterol-fed Sprague-Dawley rat assessed as heart weight at 30 mg/kg/day, po qd for 1 week measured 3 to 6 hrs post last dose (reference value: 1.14 +/- 0.12 g); format: organism-based; parameters: route oral; conditions: in vivo
Rattus norvegicus [7] = assay: Reduction in plasma triglyceride level in cholesterol-fed Sprague-Dawley rat at 30 mg/kg/day, po qd for 1 week measured 3 to 6 hrs post last dose (reference value: 62 +/- 25 mg/dl); format: functional
Rattus norvegicus [8] = assay: Toxicity in cholesterol-fed Sprague-Dawley rat assessed as heart weight at 150 mg/kg/day, po qd for 1 week measured 3 to 6 hrs post last dose (reference value: 1.14 +/- 0.12 g); format: organism-based; parameters: route oral; conditions: in vivo
Rattus norvegicus [9] = assay: Reduction in plasma HDL-cholesterol in cholesterol-fed Sprague-Dawley rat at 30 mg/kg/day, po qd for 1 week measured 3 to 6 hrs post last dose (reference value: 22 +/- 6 mg/dl); format: functional
Rattus norvegicus [10] = assay: Toxicity in cholesterol-fed Sprague-Dawley rat assessed as TSH level at 30 mg/kg/day, po qd for 1 week measured 3 to 6 hrs post last dose (reference value: 3.0 +/- 1.0 uIU/ml); format: organism-based; parameters: route oral; conditions: in vivo
[11] = molecular target: T1, Thyroid hormone receptor beta; assay: Agonist activity at human recombinant TRbeta1 transfected in human HepG2 cells after 8 to 10 hrs by alkaline phosphatase reporter gene assay; format: cell-based
Rattus norvegicus [12] = assay: Reduction in plasma LDL-cholesterol in cholesterol-fed Sprague-Dawley rat at 30 mg/kg/day, po qd for 1 week measured 3 to 6 hrs post last dose (reference value: 51 +/- 15 mg/dl); format: functional
Rattus norvegicus [13] = assay: Reduction in plasma free cholesterol in cholesterol-fed Sprague-Dawley rat at 30 mg/kg/day, po qd for 1 week measured 3 to 6 hrs post last dose (reference value: 36 +/- 9 mg/dl); format: functional
CV-1 = assay: Selectivity ratio of EC50 for human recombinant transfected in CV-1 cells to EC50 for human recombinant TRbeta1 transfected in CV-1 cells; format: cell-based
Procedure, shortened: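 CV-1 monkey kidney cells grown in DMEM with 10% FBS for 24 h at 37 °C and 5% CO2. Transfected (FuGENE) with hTRα1 or hTRβ1 plus a SEAP reporter for 24 h, then exposed to T3 or test compound for 8-10 h. SEAP was read as A405 of p-nitrophenol (pH 9.8, 30 min, RT). EC50 was set against T3 max = 100%; mean of four experiments; α/β ratio of EC50s.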

Rattus norvegicus [14] = assay: Toxicity in cholesterol-fed Sprague-Dawley rat assessed as total T4 level at 30 mg/kg/day, po qd for 1 week measured 3 to 6 hrs post last dose (reference value: 3.8 +/- 0.9 ug/dl); format: organism-based; parameters: route oral; conditions: in vivo
[15] = molecular target: T2, Thyroid hormone receptor alpha (Homo sapiens, UniProt P10827); assay: Displacement of [125I]-Triiodothyronine from human recombinant TRalpha1 ligand binding domain after 2 to 3 hrs by beta counting
T2 sequence (P10827 whole entry): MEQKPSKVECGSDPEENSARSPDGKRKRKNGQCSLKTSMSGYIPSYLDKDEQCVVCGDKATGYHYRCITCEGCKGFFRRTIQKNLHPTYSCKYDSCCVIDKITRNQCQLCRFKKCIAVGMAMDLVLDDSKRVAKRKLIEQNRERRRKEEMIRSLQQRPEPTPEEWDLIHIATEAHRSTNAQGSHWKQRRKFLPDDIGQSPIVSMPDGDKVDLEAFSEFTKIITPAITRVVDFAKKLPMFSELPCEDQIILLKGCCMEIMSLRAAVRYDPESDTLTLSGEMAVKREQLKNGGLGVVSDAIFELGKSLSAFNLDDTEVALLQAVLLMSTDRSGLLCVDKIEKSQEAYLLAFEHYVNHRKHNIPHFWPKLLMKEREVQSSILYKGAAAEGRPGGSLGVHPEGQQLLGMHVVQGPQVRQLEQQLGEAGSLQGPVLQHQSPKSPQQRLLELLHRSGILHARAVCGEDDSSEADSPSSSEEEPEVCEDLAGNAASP

Rattus norvegicus [16] = assay: Toxicity in cholesterol-fed Sprague-Dawley rat assessed as heart rate at 30 mg/kg/day, po qd for 1 week measured 3 to 6 hrs post last dose (reference value: 383.0 +/- 26.7 bpm); format: organism-based; parameters: route oral; conditions: in vivo
[17] = molecular target: T1, Thyroid hormone receptor beta; assay: Agonist activity at human recombinant TRbeta1 transfected in CV-1 cells after 8 to 10 hrs by alkaline phosphatase reporter gene assay; format: cell-based
Homo sapiens [18] = organism: Homo sapiens; assay: Reduction in LDL-cholesterol in healthy human at 100 ug qd for 2 weeks; format: functional; parameters: scale not given: the % may be the effect or the level left
[19] = molecular target: T2, Thyroid hormone receptor alpha; assay: Agonist activity at human recombinant TRalpha1 transfected in CV-1 cells after 8 to 10 hrs by alkaline phosphatase reporter gene assay; format: cell-based
Homo sapiens [20] = organism: Homo sapiens; assay: Reduction in LDL-cholesterol in healthy human at 100 ug qd for 1 week; format: functional; parameters: scale not given: the % may be the effect or the level left

IC50 [2]: 230 nM | EC50 [11]: 220 nM | IC50 [15]: 5200 nM | EC50 [17]: 1700 nM
Structure (SMILES): Cc1cc2c(NC(=O)CC(=O)O)cccc2n1Cc1ccc(O)c(C(C)C)c1
Activity (Rattus norvegicus [1]): 0.9 uIU/ml | Activity (Rattus norvegicus [3]): 111 mg/dL | Activity (Rattus norvegicus [4]): 415.8 bpm | Activity (Rattus norvegicus [5]): 1.7 µg/dL | Ratio EC50 (HepG2): 16 | Activity (Rattus norvegicus [6]): 1.13 g | Activity (Rattus norvegicus [7]): 44 mg/dL | Activity (Rattus norvegicus [8]): 1.24 g | Activity (Rattus norvegicus [9]): 23 mg/dL | Activity (Rattus norvegicus [10]): 3.1 uIU/ml | Activity (Rattus norvegicus [12]): 25 mg/dL | Activity (Rattus norvegicus [13]): 19 mg/dL | Ratio EC50 (CV-1): 4.5 | Activity (Rattus norvegicus [14]): 2.8 µg/dL | Activity (Rattus norvegicus [16]): 403.2 bpm

IC50 [2]: 54 nM | EC50 [11]: 190 nM | IC50 [15]: 190 nM | EC50 [17]: 500 nM
Structure (SMILES): Cc1ccc(NC(=O)C(=O)O)c2ccn(Cc3ccc(O)c(C(C)C)c3)c12
Ratio EC50 (HepG2): 2.5 | Ratio EC50 (CV-1): 1.5

IC50 [2]: 1500 nM | IC50 [15]: 230 nM
Structure (SMILES): Cc1cc2cc(NC(=O)C(=O)O)ccc2n1Cc1ccc(O)c(C(C)C)c1

The remaining lines, values behind:

Structure (SMILES): Cc1cc(OCC(=O)O)cc(C)c1Cc1ccc(O)c(C(C)C)c1 [SOBETIROME]
Activity (Homo sapiens [18]): 41%

Structure (SMILES): Cc1c(CC(=O)NCC(=O)O)c2ccccc2n1Cc1ccc(O)c(C(C)C)c1
IC50 [2]: 430 nM | IC50 [15]: 8200 nM

Structure (SMILES): Cc1c(CC(=O)O)c2ccccc2n1Cc1ccc(O)c(C(C)C)c1
EC50 [19]: 450 nM | Ratio EC50 (CV-1): 3 | EC50 [17]: 150 nM

Structure (SMILES): CC(C)c1cc(Oc2c(Br)cc(NC(=O)CC(=O)O)cc2Br)ccc1O [EPROTIROME]
Activity (Homo sapiens [20]): 40%
